ChEMBL document CHEMBL4354826, “Structure-Based Discovery of SD-36 as a Potent, Selective, and Efficacious PROTAC Degrader of STAT3 Protein” (J Med Chem, 2019)
Active and inactive are the calls of the source. The rule behind the calls is not given here.

Legend:
[1] = biological target: T1, Signal transducer and activator of transcription 3 (Homo sapiens, UniProt P40763); assay: Binding affinity to recombinant human His/SUMO-tagged STAT3 (127 to 688 residues) expressed in Escherichia coli Rosetta (DE3) incubated for 1 hr by fluorescence polarization assay
T1 sequence (P40763 whole entry, the tested form may be a part): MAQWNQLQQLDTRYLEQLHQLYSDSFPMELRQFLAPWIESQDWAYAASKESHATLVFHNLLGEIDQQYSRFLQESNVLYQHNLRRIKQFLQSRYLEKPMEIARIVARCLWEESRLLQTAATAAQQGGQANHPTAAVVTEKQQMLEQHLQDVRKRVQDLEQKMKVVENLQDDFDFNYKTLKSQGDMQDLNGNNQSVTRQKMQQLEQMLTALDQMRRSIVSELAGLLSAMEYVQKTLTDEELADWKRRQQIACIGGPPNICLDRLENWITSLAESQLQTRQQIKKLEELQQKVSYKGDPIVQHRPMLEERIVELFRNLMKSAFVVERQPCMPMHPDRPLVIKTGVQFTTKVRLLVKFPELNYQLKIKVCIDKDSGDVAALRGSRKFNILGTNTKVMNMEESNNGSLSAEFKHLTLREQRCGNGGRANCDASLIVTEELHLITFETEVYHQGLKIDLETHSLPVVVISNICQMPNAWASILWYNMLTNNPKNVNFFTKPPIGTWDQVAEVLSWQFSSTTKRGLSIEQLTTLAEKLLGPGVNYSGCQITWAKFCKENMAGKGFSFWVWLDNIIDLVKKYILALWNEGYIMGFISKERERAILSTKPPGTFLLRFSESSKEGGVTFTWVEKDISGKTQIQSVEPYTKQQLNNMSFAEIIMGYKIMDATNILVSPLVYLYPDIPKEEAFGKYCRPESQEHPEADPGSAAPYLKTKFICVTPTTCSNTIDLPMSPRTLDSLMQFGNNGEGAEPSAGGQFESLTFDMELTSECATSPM

[2] = biological target: T2, Protein cereblon/Signal transducer and activator of transcription 3 (Homo sapiens, UniProt P40763+Q96SW2); assay: Protac activity at CRBN/STAT3 in human MOLM16 cells assessed as degradation of STAT3 incubated for 4 hrs by Western blot analysis; format: cell-based
How it was run: (§1)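 Molm-16 cells treated 4 h with serially diluted compound. Lysates immunoblotted (SDS–PAGE, PVDF, 5% blocker/TBST, chemiluminescence) for total STAT3 and pSTAT3 Y705. DC50 taken as the concentration reducing total STAT3 by 50%.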

[3] = biological target: T2, Protein cereblon/Signal transducer and activator of transcription 3; assay: Protac activity at CRBN/STAT3 in human SUDHL1 cells assessed as degradation of STAT3 incubated for 16 hrs by Western blot analysis; format: cell-based
Target sequence in this assay (P40763 whole entry): as the sequence (P40763 whole entry, the tested form may be a part) above
Target sequence in this assay (Q96SW2 whole entry): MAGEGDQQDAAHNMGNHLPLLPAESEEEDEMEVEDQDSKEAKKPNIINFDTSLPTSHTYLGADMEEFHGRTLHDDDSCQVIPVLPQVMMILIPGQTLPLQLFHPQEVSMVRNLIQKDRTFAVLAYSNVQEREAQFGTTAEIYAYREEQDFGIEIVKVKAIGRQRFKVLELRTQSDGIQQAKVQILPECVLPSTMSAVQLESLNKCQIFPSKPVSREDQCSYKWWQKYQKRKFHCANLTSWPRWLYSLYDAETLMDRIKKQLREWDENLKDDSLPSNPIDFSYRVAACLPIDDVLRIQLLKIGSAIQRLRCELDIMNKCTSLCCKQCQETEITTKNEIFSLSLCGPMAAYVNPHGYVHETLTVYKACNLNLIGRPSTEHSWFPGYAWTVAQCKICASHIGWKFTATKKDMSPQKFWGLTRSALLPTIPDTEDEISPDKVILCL

[4] = biological target: T2, Protein cereblon/Signal transducer and activator of transcription 3; assay: Protac activity at CRBN/STAT3 in human SUDHL1 cells assessed as degradation of phosphorylated STAT3 Y705 upto 5 uM incubated for 16 hrs by Western blot analysis; format: cell-based
Target sequence in this assay (P40763 2-770 limits assumed): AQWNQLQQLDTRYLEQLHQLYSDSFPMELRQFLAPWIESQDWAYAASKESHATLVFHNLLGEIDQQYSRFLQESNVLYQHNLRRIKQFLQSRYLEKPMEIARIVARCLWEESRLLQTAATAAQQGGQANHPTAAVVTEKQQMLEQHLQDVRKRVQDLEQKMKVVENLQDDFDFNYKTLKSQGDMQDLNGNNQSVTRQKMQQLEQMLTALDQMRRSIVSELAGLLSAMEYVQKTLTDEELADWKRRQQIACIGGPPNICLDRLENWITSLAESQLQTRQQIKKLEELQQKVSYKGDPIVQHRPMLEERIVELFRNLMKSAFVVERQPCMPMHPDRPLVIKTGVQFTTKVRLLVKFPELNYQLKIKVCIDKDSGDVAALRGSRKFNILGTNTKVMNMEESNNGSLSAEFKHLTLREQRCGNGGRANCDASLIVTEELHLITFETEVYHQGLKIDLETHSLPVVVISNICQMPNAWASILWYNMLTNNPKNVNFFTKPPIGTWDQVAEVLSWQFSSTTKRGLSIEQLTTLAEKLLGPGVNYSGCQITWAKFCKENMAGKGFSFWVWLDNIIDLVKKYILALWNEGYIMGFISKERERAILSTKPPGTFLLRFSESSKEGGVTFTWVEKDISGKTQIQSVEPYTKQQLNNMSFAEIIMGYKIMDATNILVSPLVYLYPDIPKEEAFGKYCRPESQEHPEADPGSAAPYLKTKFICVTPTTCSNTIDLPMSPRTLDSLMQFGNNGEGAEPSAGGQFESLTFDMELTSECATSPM
Target sequence in this assay (Q96SW2 whole entry partner): as the sequence (Q96SW2 whole entry) above

SU-DHL-1 = assay: Antiproliferative activity against human SUDHL1 cells assessed as reduction in cell viability incubated for 4 days by cell-titer glo luminescent assay; format: functional, cell-based; conditions: SU-DHL-1, 96 h
How it was run: (§2)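 Viability assay: cells incubated with serially diluted compounds for 4 days, viability read by CellTiter-Glo luminescence; IC50 from concentration–response.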

[5] = Antiproliferative activity against human MOLM16 cells assessed as reduction in cell viability incubated for 4 days by cell-titer glo luminescent assay; format: functional, cell-based; conditions: MOLM16, 96 h; how it was run: as §2
[6] = biological target: T2, Protein cereblon/Signal transducer and activator of transcription 3; assay: Protac activity at CRBN/STAT3 in human SUDHL1 cells assessed as degradation of STAT3 upto 5 uM incubated for 16 hrs by Western blot analysis; format: cell-based
Target sequence in this assay (P40763 2-770 limits assumed): as the sequence (P40763 2-770 limits assumed) above
Target sequence in this assay (Q96SW2 whole entry partner): as the sequence (Q96SW2 whole entry) above

[7] = biological target: T2, Protein cereblon/Signal transducer and activator of transcription 3; assay: Protac activity at CRBN/STAT3 in human MOLM16 cells assessed as degradation of phosphorylated STAT3 Y705 upto 10 uM incubated for 4 hrs by Western blot analysis; format: cell-based; how it was run: as §1
Target sequence in this assay (P40763 2-770 limits assumed): as the sequence (P40763 2-770 limits assumed) above
Target sequence in this assay (Q96SW2 whole entry partner): as the sequence (Q96SW2 whole entry) above

[8] = biological target: T2, Protein cereblon/Signal transducer and activator of transcription 3; assay: Protac activity at CRBN/STAT3 in human MOLM16 cells assessed as degradation of STAT3 up to 10 uM incubated for 4 hrs by Western blot analysis; format: cell-based; how it was run: as §1
Target sequence in this assay (P40763 2-770 limits assumed): as the sequence (P40763 2-770 limits assumed) above
Target sequence in this assay (Q96SW2 whole entry partner): as the sequence (Q96SW2 whole entry) above

[9] = biological target: T1, Signal transducer and activator of transcription 3; assay: Potency index, ratio of Ki of CJ-887 to Ki of compound for binding affinity to recombinant human His/SUMO-tagged STAT3 (127 to 688 residues) expressed in Escherichia coli Rosetta (DE3) incubated for 1 hr by fluorescence polarization assay
[10] = biological target: T2, Protein cereblon/Signal transducer and activator of transcription 3; assay: Protac activity at CRBN/STAT3 in human MOLM16 cells assessed as degradation of STAT3 at 1 uM incubated for 4 hrs by Western blot analysis; format: cell-based; how it was run: as §1
Target sequence in this assay (P40763 2-770 limits assumed): as the sequence (P40763 2-770 limits assumed) above
Target sequence in this assay (Q96SW2 whole entry partner): as the sequence (Q96SW2 whole entry) above

[11] = biological target: T2, Protein cereblon/Signal transducer and activator of transcription 3; assay: Protac activity at CRBN/STAT3 in human MOLM16 cells assessed as degradation of phosphorylated STAT3 Y705 at 1 uM incubated for 4 hrs by Western blot analysis; format: cell-based; how it was run: as §1
Target sequence in this assay (P40763 2-770 limits assumed): as the sequence (P40763 2-770 limits assumed) above
Target sequence in this assay (Q96SW2 whole entry partner): as the sequence (Q96SW2 whole entry) above

SMILES	Ki [1] [nM]	DC50 [2] [nM]	DC50 [3] [nM]	IC50 (SU-DHL-1) [nM]	IC50 [5] [nM]	further results
CC(=O)N1CC[C@H]2CC[C@@H](C(=O)N[C@@H](CCC(N)=O)C(=O)NC(c3ccccc3)c3ccccc3)N2C(=O)[C@@H](NC(=O)c2cc3cc(CP(=O)(O)O)ccc3[nH]2)C1	584					
C/C(=C\C(=O)N[C@H]1CN(C(=O)CCCCCC#Cc2cccc3c2CN(C2CCC(=O)NC2=O)C3=O)CC[C@H]2CC[C@@H](C(=O)N[C@@H](CCC(N)=O)C(=O)NC(c3ccccc3)c3ccccc3)N2C1=O)c1ccc(C(F)(F)P(=O)(O)O)cc1 (stereo partly specified)		4450	> 10000	> 10000	1250	Activity [4]: inactive; Activity [6]: inactive
NC(=O)CC[C@H](NC(=O)[C@@H]1CC[C@@H]2CCN(C(=O)OCCCCC#Cc3cccc4c3CN(C3CCC(=O)NC3=O)C4=O)C[C@H](NC(=O)c3cc4cc(C(F)(F)P(=O)(O)O)ccc4[nH]3)C(=O)N21)C(=O)NC(c1ccccc1)c1ccccc1 (stereo partly specified)		240	49	2370	128	
CC(=O)N1CC[C@H]2CC[C@@H](C(=O)N[C@@H](CCC(N)=O)C(=O)NCc3ccccc3)N2C(=O)[C@@H](NC(=O)c2cc3cc(C(F)(F)P(=O)(O)O)ccc3[nH]2)C1	14					
NC(=O)CC[C@H](NC(=O)[C@@H]1CC[C@@H]2CCN(C(=O)CCCCCC#Cc3cccc4c3CN(C3CCC(=O)NC3=O)C4=O)C[C@H](NC(=O)c3cc4cc(OP(=O)(O)O)ccc4[nH]3)C(=O)N21)C(=O)NC(c1ccccc1)c1ccccc1 (stereo partly specified)		> 10000			> 2000	Activity [7]: inactive; Activity [8]: inactive
CN1CC[C@H]2CC[C@@H](C(=O)N[C@@H](CCC(N)=O)C(=O)NCc3ccccc3)N2C(=O)[C@@H](NC(=O)c2cc3cc(C(F)(F)P(=O)(O)O)ccc3[nH]2)C1	14					
NC(=O)CC[C@H](NC(=O)[C@@H]1CC[C@@H]2CCCC[C@H](NC(=O)c3cc4cc(C(F)(F)P(=O)(O)O)ccc4[nH]3)C(=O)N21)C(=O)NCc1ccccc1	7					Ratio Ki [9]: 7
CC(=O)N1CC[C@H]2CC[C@@H](C(=O)N[C@@H](CCC(N)=O)C(=O)NC(c3ccccc3)c3ccccc3)N2C(=O)[C@@H](NC(=O)c2cc3cc(OP(=O)(O)O)ccc3[nH]2)C1	33					
NC(=O)CC[C@H](NC(=O)[C@@H]1CC[C@@H]2CCCC[C@H](NC(=O)c3cc4cc(OP(=O)(O)O)ccc4[nH]3)C(=O)N21)C(=O)NCc1ccccc1	25					Ratio Ki [9]: 2
CN1CC[C@H]2CC[C@@H](C(=O)N[C@@H](CCC(N)=O)C(=O)NC(c3ccccc3)c3ccccc3)N2C(=O)[C@@H](NC(=O)c2cc3cc(C(F)(F)P(=O)(O)O)ccc3[nH]2)C1	12					
CNC(=O)[C@H](CCC(N)=O)NC(=O)[C@@H]1CC[C@@H]2CCN(C(=O)CCCCCC#Cc3cccc4c3CN(C3CCC(=O)NC3=O)C4=O)C[C@H](NC(=O)c3cc4cc(C(F)(F)P(=O)(O)O)ccc4[nH]3)C(=O)N21 (stereo partly specified)		640	890	> 10000	226	
NC(=O)CC[C@H](NC(=O)[C@@H]1CC[C@@H]2CCN(C(=O)CCCC#Cc3cccc4c3CN(C3CCC(=O)NC3=O)C4=O)C[C@H](NC(=O)c3cc4cc(C(F)(F)P(=O)(O)O)ccc4[nH]3)C(=O)N21)C(=O)NC(c1ccccc1)c1ccccc1 (stereo partly specified)		2630			950	Activity [2]: Dose-dependent effect; Activity [10]: inactive; Activity [11]: inactive
NC(=O)CC[C@H](NC(=O)[C@@H]1CC[C@@H]2CCN(CCCCCCC#Cc3cccc4c3CN(C3CCC(=O)NC3=O)C4=O)C[C@H](NC(=O)c3cc4cc(C(F)(F)P(=O)(O)O)ccc4[nH]3)C(=O)N21)C(=O)NC(c1ccccc1)c1ccccc1 (stereo partly specified)		650	919	> 10000	147	
CC(=O)N1CC[C@H]2CC[C@@H](C(=O)N[C@@H](CCC(N)=O)C(=O)NC(c3ccccc3)c3ccccc3)N2C(=O)[C@@H](NC(=O)/C=C(\C)c2ccc(C(F)(F)P(=O)(O)O)cc2)C1	164					
NC(=O)CC[C@H](NC(=O)[C@@H]1CC[C@@H]2CCN(C(=O)CCCCCC#Cc3cccc4c3CN(C3CCC(=O)NC3=O)C4=O)C[C@H](NC(=O)c3cc4cc(CP(=O)(O)O)ccc4[nH]3)C(=O)N21)C(=O)NC(c1ccccc1)c1ccccc1 (stereo partly specified)		> 10000			> 2000	Activity [7]: inactive; Activity [8]: inactive
NC(=O)CC[C@H](NC(=O)[C@@H]1CC[C@@H]2CCN(C(=O)CCCCCC#Cc3cccc4c3C(=O)N(C3CCC(=O)NC3=O)C4=O)C[C@H](NC(=O)c3cc4cc(C(F)(F)P(=O)(O)O)ccc4[nH]3)C(=O)N21)C(=O)NC(c1ccccc1)c1ccccc1 (stereo partly specified)		3540	> 10000	> 10000	582	Activity [4]: inactive; Activity [6]: inactive
NC(=O)CC[C@H](NC(=O)[C@@H]1CC[C@@H]2CCN(C(=O)CCCCCC#Cc3cccc4c3CN(C3CCC(=O)NC3=O)C4=O)C[C@H](NC(=O)c3cc4cc(C(F)(F)P(=O)(O)O)ccc4[nH]3)C(=O)N21)C(=O)NCc1ccccc1 (stereo partly specified)		220	55	3240	210	
